This passage reports Ki, inhibition and Activity results from ChEMBL document CHEMBL1139846, “New fluorescent 2-phenylindolglyoxylamide derivatives as probes targeting the peripheral-type benzodiazepine receptor: design, synthesis, and biological evaluation” (J Med Chem, 2007).

One test addresses Translocator protein (Rattus norvegicus, UniProt P16257). Briefly: Displacement of [3H]PK 11195 from peripheral-type benzodiazepine receptor in rat kidney mitochondrial membranes. It is filed as cell membranes, Membrane.
Test [1] relates to GABA-A receptor / central benzodiazepine receptor (Rattus norvegicus). In words: Displacement of [3H]flumazenil from central benzodiazepine receptor in rat cerebral cortex membranes at 10 uM. Conditions: Membrane.
In test [2] the target is Translocator protein (Rattus norvegicus) (UniProt P16257). In words: Displacement of 2-(2-(4-fluorophenyl)-1H-indol -3-yl)-N-(6-(7-nitrobenzo[c][1, 2,5]oxadiazol-4-ylamino)hexyl )-2-oxoacetamide from peripheral type benzodiazepine receptor in rat C6 glioma cells at 10 uM. The class given is cell-based. In outline:
(§1)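 Subconfluent rat C6 glioma cells in DMEM preincubated 30 min with PK 11195 or Ip (10 µM to 100 µM range), then stained with fluorescent PBR ligand at final 10 µM in culture medium, 30 min, 37 °C, 5% CO2. PBS wash, 4% paraformaldehyde fixation, fluorescence microscopy; displacement of cytoplasmic (mitochondrial) staining judged visually.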

Test [3] shares this target. Briefly: Displacement of 2-(2-(4-fluorophenyl)-1H-indol -3-yl)-N-(6-(7-nitrobenzo[c][1, 2,5]oxadiazol-4-ylamino)hexyl )-2-oxoacetamide from peripheral type benzodiazepine receptor in rat C6 glioma cells at 50 uM. It is filed as cell-based. In outline:
as §1

The source made the active and inactive calls. No cut-off for these calls is given here. A value given as a limit tells only on which side of the number the result lay.

Sequence of Translocator protein (Rattus norvegicus) (P16257 whole entry, looked up): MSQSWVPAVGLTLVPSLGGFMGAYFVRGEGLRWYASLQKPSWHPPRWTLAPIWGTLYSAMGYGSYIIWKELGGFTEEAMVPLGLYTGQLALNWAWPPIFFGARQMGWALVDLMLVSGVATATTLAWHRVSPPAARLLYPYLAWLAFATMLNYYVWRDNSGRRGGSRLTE
Sequence of Translocator protein (P16257 whole entry, looked up): as above

In turn, `O=C(NCCNc1ccc([N+](=O)[O-])c2[n-][o+]nc12)C(=O)c1c(-c2ccc(F)cc2)[nH]c2ccccc12` yielded a Ki on Translocator protein of 0.835 µM. For `O=C(NCCNc1ccc([N+](=O)[O-])c2nonc12)C(=O)c1c(-c2ccccc2)[nH]c2ccccc12`, the inhibition in test [1] was below 10%. Also, the Ki on Translocator protein was 0.994 µM.

As for `O=C(NCCCCNc1ccc([N+](=O)[O-])c2nonc12)C(=O)c1c(-c2ccccc2)[nH]c2ccccc12`, the inhibition in test [1] is below 10%. The compound further yielded a Ki on Translocator protein of 0.042 µM. The corresponding values for `O=C(NCCCCNc1ccc([N+](=O)[O-])c2nonc12)C(=O)c1c(-c2ccc(F)cc2)[nH]c2ccccc12` are below 10% and 0.023 µM. Consider `CCCN(CCC)C(=O)Cc1c(-c2ccc(Cl)cc2)nc2ccc(Cl)cn12` [ALPIDEM], for which the Ki at Translocator protein worked out at 0.0005 µM. In test [1], `O=C(NCCCCCCNc1ccc([N+](=O)[O-])c2nonc12)C(=O)c1c(-c2ccc(F)cc2)[nH]c2ccccc12` returned an inhibition below 10%. In addition, the inhibitory constant (Ki) on Translocator protein amounted to 0.012 µM. Take `O=C(NCCNc1ccc([N+](=O)[O-])c2nonc12)C(=O)c1c(-c2ccc(F)cc2)[nH]c2ccccc12`: the inhibition in test [1] is below 10%. Regarding `CCCCCCN(CCCCCC)C(=O)C(=O)c1c(-c2ccc(F)cc2)[nH]c2ccccc12`, the outcome in test [2] and in test [3] was Active. Consider `O=C(NCCCCCCNc1ccc([N+](=O)[O-])c2nonc12)C(=O)c1c(-c2ccccc2)[nH]c2ccccc12`, for which the inhibition in test [1] is below 10%.

Regarding `CCC(C)N(C)C(=O)c1cc2ccccc2c(-c2ccccc2Cl)n1` (stereo unspecified), the result in test [2] was Active. In the case of `O=C(NCCCCCCNc1ccc([N+](=O)[O-])c2[n-][o+]nc12)C(=O)c1c(-c2ccccc2)[nH]c2ccccc12`, the inhibitory constant (Ki) at Translocator protein was found to be 0.017 µM.
